# From ChEMBL document CHEMBL2150886, “Synthesis of [3β-acetoxy-urs-12-en-28-oyl]-1-monoglyceride and investigation on its anti tumor effects against BGC-823” (Bioorg Med Chem, 2011)
# The source made the active and inactive calls. No cut-off for these calls is given here.
# How the values were obtained:
# BGC-823 [1] = experiment: Reduction in survivin protein expression in human BGC823 cells at 10 uM incubated for 48 hrs by Western blotting; type: functional
# Method in brief: (§1)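 BGC-823 cells were treated with 10, 20 or 40 µM for 48 h, detached with trypsin/EDTA, and more than 10⁶ cells were lysed. Protein was quantified by Bradford, and 150–200 µg per lane was run on 12.5% SDS-PAGE and transferred to PVDF. Antibodies: Survivin 1:1000, Bcl-2 1:200, β-actin 1:1000; HRP secondary 1 h; ECL detection. Expression was quantified relative to control.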
# BGC-823 [2] = experiment: Cell cycle arrest in human BGC823 cells assessed as accumulation of cells at subG0/G1 phase at 20 uM incubated for 48 hrs by propidium iodide staining based flow cytometry (Rvb= 0.66%); type: functional
# Method in brief: (§2)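 BGC-823 cells were exposed to 20 µM for 24, 48 or 72 h, or to 10, 20 or 40 µM for 48 h. About 10⁶ cells were harvested and stained with propidium iodide using a cell cycle kit, then analysed by flow cytometry. Percentages were read for sub-G0/G1, G0/G1, S and G2/M. Each experiment was run at least three times; mean ± SD.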
# BGC-823 [3] = experiment: Antitumor activity against human BGC823 cells xenografted in nude mouse assessed as reduction in tumor volume at 30 mg/kg, iv dosed 5 times; type: functional; parameters: scale not given: the % may be the effect or the level left
# Method in brief: (§3)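 Male nude mice (5 weeks, 18–22 g) inoculated subcutaneously with 1 × 10⁷ BGC-823 cells. At about 200 mm³ tumours, animals were randomised into four groups of eight. Each received 0.2 mL iv by tail vein; controls got 0.9% saline. Tumour volume was measured daily as 0.5 × length × width²; tumours were weighed at the end. Values are mean ± SD, n = 8.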
# BGC-823 [4] = experiment: Cell cycle arrest in human BGC823 cells assessed as accumulation of cells at subG0/G1 phase incubated for 24 to 72 hrs by propidium iodide staining based flow cytometry; type: functional; method in brief: as §2
# Mus musculus [5] = experiment: Toxicity in human BGC823 cells xenografted nude mouse assessed as body weight changes at 30 mg/kg, iv treated 2 times on day 1 and day 4 post tumor implant (reference value: 20.58 +/- 1.35 grams); type: organism-based, BGC-823; parameters: dose 30 mg/kg, route intravenous; conditions: in vivo
# Method in brief: (§4)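 Nude mice (male, 5 weeks, 18–22 g) carried subcutaneous BGC-823 xenografts from 1 × 10⁷ cells. Dosing started at about 200 mm³ tumour volume, with eight mice per group. Each dose was 0.2 mL given iv; the saline control received 0.9% saline. Body weight was recorded on days 1, 4, 7, 10, 13 and 16 of treatment and reported as mean ± SD, n = 8.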
# BGC-823 [6] = experiment: Reduction in survivin protein expression in human BGC823 cells at 40 uM incubated for 48 hrs by Western blotting; type: functional; method in brief: as §1
# HT-29 = experiment: Cytotoxicity against human HT-29 cells incubated for 48 hrs by MTT assay; type: functional, cell-based; conditions: HT-29, 48 h
# Method in brief: (§5)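 Cells were grown in RPMI-1640 with 10% heat-inactivated FCS at 37 °C under 5% CO₂, seeded at 5 × 10³ per well and left 24 h. Compounds in DMSO were diluted in medium to 0.5% final DMSO; controls received 0.5% DMSO. Exposure was 24–72 h, followed by MTT for 4 h, formazan dissolved in DMSO, and A570. Six wells per sample; IC₅₀ taken at 50% inhibition; ≥3 repeats.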
# BGC-823 [7] = experiment: Induction of apoptosis in human BGC823 cells assessed as necrotic damaged cell population at 20 uM by annexinV/propidium iodide staining (reference value: 0.5%; type: functional
# Mus musculus [8] = experiment: Toxicity in human BGC823 cells xenografted nude mouse assessed as body weight changes at 6 mg/kg, iv treated 2 times on day 1 and day 4 post tumor implant (reference value: 20.58 +/- 1.35 grams); type: organism-based, BGC-823; parameters: dose 6 mg/kg, route intravenous; conditions: in vivo; method in brief: as §4
# BGC-823 [9] = experiment: Induction of apoptosis in human BGC823 cells assessed as increase in caspase 3 activity at 10 to 20 uM incubated for 48 hrs; type: functional, cell-based
# Method in brief: (§6)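 BGC-823 cells were exposed to 0, 10 or 20 µM for 48 h, detached with trypsin/EDTA and washed in cold PBS. About 10⁶ cells were lysed, and the lysate was incubated 1 h with Ac-DEVD-pNA, with cleavage read at 405 nm. Activity was normalised to Bradford protein and expressed relative to the untreated control. Mean ± SD of three independent experiments.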
# BGC-823 [10] = experiment: Induction of apoptosis in human BGC823 cells assessed as induction of DNA fragmentation at 10 to 40 uM incubated for 48 hrs by alkaline comet assay; type: functional, cell-based
# Method in brief: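 Alkaline comet assay on about 10⁵ BGC-823 cells after 48 h at 37 °C with 10, 20 or 40 µM. Cells with diffuse fan-like tails and small heads were scored as apoptotic; large defined heads with minimal DNA diffusion were scored as normal.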
# BGC-823 [11] = experiment: Induction of apoptosis in human BGC823 cells assessed as increase in caspase 3 activity at 20 uM incubated for 48 hrs relative to untreated control; type: functional; method in brief: as §6
# Mus musculus [12] = experiment: Toxicity in human BGC823 cells xenografted nude mouse assessed as body weight changes at 30 mg/kg, iv treated on day 1 post tumor implant (reference value: 19.69 +/- 1.21 grams); type: organism-based, BGC-823; parameters: dose 30 mg/kg, route intravenous; conditions: in vivo; method in brief: as §4
# Mus musculus [13] = experiment: Toxicity in human BGC823 cells xenografted nude mouse assessed as body weight changes at 6 mg/kg, iv treated 5 times on day 1, 4, 7, 10 and day 13 post tumor implant (reference value: 20.21 +/- 1.83 grams); type: organism-based, BGC-823; parameters: dose 6 mg/kg, route intravenous; conditions: in vivo; method in brief: as §4
# Mus musculus [14] = experiment: Toxicity in human BGC823 cells xenografted nude mouse assessed as body weight changes at 6 mg/kg, iv treated 4 times on day 1, 4, 7 and 10 post tumor implant (reference value: 20.54 +/- 1.45 grams); type: organism-based, BGC-823; parameters: dose 6 mg/kg, route intravenous; conditions: in vivo; method in brief: as §4
# Mus musculus [15] = experiment: Toxicity in human BGC823 cells xenografted nude mouse assessed as body weight changes at 6 mg/kg, iv treated on day 1 post tumor implant (reference value: 19.69 +/- 1.21 grams); type: organism-based, BGC-823; parameters: dose 6 mg/kg, route intravenous; conditions: in vivo
# Mus musculus [16] = experiment: Toxicity in human BGC823 cells xenografted nude mouse assessed as body weight changes at 30 mg/kg, iv treated 5 times on day 1, 4, 7, 10, 13 and day 16 post tumor implant (reference value: 20.12 +/- 1.52 grams); type: organism-based, BGC-823; parameters: dose 30 mg/kg, route intravenous; conditions: in vivo; method in brief: as §4
# Mus musculus [17] = experiment: Toxicity in human BGC823 cells xenografted nude mouse assessed as body weight changes at 30 mg/kg, iv treated 3 times on day 1, day 4 and day 7 post tumor implant (reference value: 20.79 +/- 1.29 grams); type: organism-based, BGC-823; parameters: dose 30 mg/kg, route intravenous; conditions: in vivo; method in brief: as §4
# BGC-823 [18] = experiment: Induction of apoptosis in human BGC823 cells assessed as viable cell population at 40 uM by annexinV/propidium iodide staining (reference value: 95.5%); type: functional
# BGC-823 [19] = experiment: Cell cycle arrest in human BGC823 cells assessed as accumulation of cells at subG0/G1 phase at 40 uM incubated for 24 to 72 hrs by propidium iodide staining based flow cytometry (Rvb= 0.66%); type: functional
# BGC-823 [20] = experiment: Cytotoxicity against human BGC823 cells by MTT assay; type: functional, cell-based; method in brief: as §5
# BGC-823 [21] = experiment: Induction of apoptosis in human BGC823 cells assessed as viable cell population at 20 uM by annexinV/propidium iodide staining (reference value: 95.5%); type: functional
# BGC-823 [22] = experiment: Antitumor activity against human BGC823 cells xenografted in nude mouse assessed as reduction in tumor volume at 6 mg/kg, iv dosed 5 times; type: functional; parameters: scale not given: the % may be the effect or the level left; method in brief: as §3
smiles,measurement,setting,value
CC(=O)O[C@H]1CC[C@]2(C)[C@H]3CC=C4[C@@H]5[C@@H](C)[C@H](C)CC[C@]5(C(=O)OCC(O)CO)CC[C@@]4(C)[C@]3(C)CC[C@H]2C1(C)C (stereo partly drawn),Activity,BGC-823 [1],37.6%
same,Activity,BGC-823 [2],7.91%
same,Activity,BGC-823 [3],41.9%
same,Activity,BGC-823 [4],Dose-dependent effect
same,Activity,Mus musculus [5],19.61 g
same,Activity,BGC-823 [6],53.1%
same,IC50,HT-29,18.4 µM
same,Activity,BGC-823 [7],0.1%
same,Activity,Mus musculus [8],20.66 g
same,Activity,BGC-823 [9],Active
same,Activity,BGC-823 [10],Dose-dependent effect
same,fold change (FC),BGC-823 [11],3.65
same,Activity,Mus musculus [12],19.26 g
same,Activity,Mus musculus [13],20.07 g
same,Activity,Mus musculus [14],20.03 g
same,Activity,Mus musculus [15],19.21 g
same,Activity,Mus musculus [16],19.57 g
same,Activity,Mus musculus [17],19.29 g
same,Activity,BGC-823 [18],2%
same,Activity,BGC-823 [19],96.13%
same,IC50,BGC-823 [20],15.7 µM
same,Activity,BGC-823 [21],72.2%
same,Activity,BGC-823 [22],29.3%
